Legend:
[1] = molecular target: T1, Metabotropic glutamate receptor 5 (Homo sapiens, UniProt P41594); assay: Negative allosteric modulation of human mGluR5 expressed in recombinant HEK293 cells by FLIPR assay; format: cell-based; conditions: for inhibition: concentration not given here
In short: (§1)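 HEK293 cells recombinantly expressing human mGluR5 were seeded at 2×10^4 cells/well on poly-D-lysine. They were incubated overnight at 37 °C in glutamate/glutamine-free medium, then loaded for 1 h at 37 °C with calcium 5 dye containing 3 U/ml glutamic pyruvic transaminase and 3 mM sodium pyruvate. Calcium flux was read by FLIPR.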

[2] = molecular target: T1, Metabotropic glutamate receptor 5; assay: Positive allosteric modulation of human mGluR5 expressed in recombinant HEK293 cells by FLIPR assay; format: cell-based; design: Activity: concentration or dose not given beside the values; in short: as §1

SMILES | IC50 [1] [nM] | Activity [2] [%] | EC50 [2] [nM] | Emax [2] [%] | inhibition [1] [%]
O=C(C1CCC2(CCC2)CC1)N1CC(c2nc(-c3cccc(Cl)c3)no2)C1 | > 10000 | 24 | 1100 | 40 | –
Cc1ccc(C(=O)N2CC(c3nc(-c4cccc(F)c4)no3)C2)cc1 | > 10000 | 30 | 6800 | 27 | –
CC1CCC(C(=O)N2CC(c3nc(-c4cccc(F)c4)no3)C2)CC1 (configuration not stated) | > 10000 | 11 | 2200 | 47 | –
O=S(=O)(c1ccc(F)cc1)N1CC(c2nc(-c3cccc(Cl)c3)no2)C1 | 130 | – | > 10000 | -7 | 85
Cc1cccc(-c2noc(C3CN(C(=O)C4CCCC(C)C4)C3)n2)c1 (configuration not stated) | > 10000 | 19 | 500 | 46 | –
O=C(Cc1cccc(F)c1)N1CC[C@H]1c1nc(-c2cccc(F)c2)no1 | > 10000 | 75 | 2400 | 52 | –
O=S(=O)(c1ccc(Cl)cc1)N1CC(c2nc(-c3cccc(Cl)c3)no2)C1 | 170 | – | > 10000 | 7 | 79
Cc1cccc(-c2noc(C3CN(C(=O)C4CCCC4)C3)n2)c1 | 2500 | – | > 10000 | -7 | 70
Cc1cccc(-c2noc(C3CN(C(=O)C4CCC(C(F)(F)F)CC4)C3)n2)c1 (configuration not stated) | > 10000 | – | 1000 | 36 | 3
Cc1cccc(-c2noc(C3CN(C(=O)c4cccc(F)c4)C3)n2)c1 | 2100 | – | > 10000 | 15 | 62
Cc1cccc(-c2noc([C@@H]3CCN3C(=O)c3ccccc3F)n2)c1 | 1800 | – | > 10000 | 6.2 | 58
O=C(Cc1ccc(F)cc1)N1CC[C@H]1c1nc(-c2cccc(F)c2)no1 | > 10000 | 12 | 1200 | 29 | –
O=C([C@@H]1CC2CCC1C2)N1CC(c2nc(-c3cccc(Cl)c3)no2)C1 (some centres not stated) | – | – | 98 | 66 | –
CC1CCC(C(=O)N2CC(c3nc(-c4cccc(Cl)c4)no3)C2)CC1 (configuration not stated) | > 10000 | 120 | 1500 | 75 | –
Cc1cccc(-c2noc([C@@H]3CCN3C(=O)c3ccc(F)c(F)c3)n2)c1 | > 10000 | 92 | 1500 | 51 | –
Cc1cccc(-c2noc(C3CN(C(=O)c4ccc(Cl)cc4)C3)n2)c1 | > 10000 | 6.3 | 7100 | 33 | –
Cc1cccc(-c2noc(C3CN(C(=O)C4CCCCC4)C3)n2)c1 | > 10000 | 20 | 950 | 45 | –
O=C(C1CCCCC1)N1CC(c2nc(-c3cccc(Cl)c3)no2)C1 | > 10000 | 35 | 520 | 43 | –
O=C(N1CCC(F)CC1)N1CC(c2nc(-c3cccc(Cl)c3)no2)C1 | > 10000 | 61 | 990 | 41 | –
Cc1cccc(-c2noc(C3CN(C(=O)C4CCOC4)C3)n2)c1 (configuration not stated) | 1300 | – | > 10000 | -7 | 80

SMILES | IC50 [1] [nM] | Activity [2] [%] | EC50 [2] [nM] | Emax [2] [%] | inhibition [1] [%]
Cc1cccc(-c2noc(C3CN(C(=O)C4CCC4)C3)n2)c1 | 1000 | – | > 10000 | 3 | 77
Cc1cccc(-c2noc([C@@H]3CCN3C(=O)c3ccc(C#N)cc3)n2)c1 | 1400 | – | > 10000 | 88 | 72
O=C([C@H]1CC2CCC1C2)N1CC(c2nc(-c3cccc(Cl)c3)no2)C1 (some centres not stated) | – | – | 74 | 120 | –
O=C(N1CCCCCC1)N1CC(c2nc(-c3cccc(Cl)c3)no2)C1 | > 10000 | 41 | 47 | 44 | –
Cc1cccc(-c2noc(C3CN(C(=O)C4CCOCC4)C3)n2)c1 | 1800 | – | > 10000 | -2 | 74
CC1CN(C(=O)N2CC(c3nc(-c4cccc(Cl)c4)no3)C2)CC(C)O1 (configuration not stated) | 990 | – | > 10000 | – | 51
O=C(c1ccccc1F)N1CC(c2nc(-c3cccc(Cl)c3)no2)C1 | 670 | – | > 10000 | -12 | 86
Cc1cccc(-c2noc(C3CN(C(=O)c4ccccc4F)C3)n2)c1 | 1400 | – | > 10000 | 5 | 64
O=C(C1CCCO1)N1CC(c2nc(-c3cccc(Cl)c3)no2)C1 (configuration not stated) | 890 | – | > 10000 | -3 | 79
O=C(C1CCC(F)(F)CC1)N1CC(c2nc(-c3cccc(F)c3)no2)C1 | > 10000 | – | 520 | 53 | 11
Cc1cccc(S(=O)(=O)N2CC(c3nc(-c4cccc(Cl)c4)no3)C2)c1 | 390 | – | > 10000 | -2 | 82
COC1CCCN(C(=O)N2CC(c3nc(-c4cccc(Cl)c4)no3)C2)C1 (configuration not stated) | 1830 | – | > 10000 | -14 | 80
O=C(c1cccc(F)c1)N1CC(c2nc(-c3cccc(Cl)c3)no2)C1 | 780 | – | > 10000 | -12 | 87
COC1CCN(C(=O)N2CC(c3nc(-c4cccc(Cl)c4)no3)C2)CC1 | > 10000 | – | > 10000 | 11 | –
O=C(c1ccc(F)cc1)N1CC(c2nc(-c3cccc(F)c3)no2)C1 | > 10000 | 6 | 2400 | 40 | –
O=C(c1ccc(F)c(F)c1)N1CC(c2nc(-c3cccc(F)c3)no2)C1 | > 10000 | 50 | 3200 | 35 | –
O=C(c1ccc(Cl)cc1)N1CC(c2nc(-c3cccc(F)c3)no2)C1 | > 10000 | 82 | 2500 | 62 | –
Cc1ccc(S(=O)(=O)N2CC(c3nc(-c4cccc(C)c4)no3)C2)cc1 | 670 | – | > 10000 | 1 | 80
O=C([C@@H]1CC2CCC1C2)N1CC(c2nc(-c3ccccc3)no2)C1 (some centres not stated) | – | – | 400 | 88 | –
Cc1cccc(-c2noc(C3CN(C(=O)C4CCC(C)CC4)C3)n2)c1 (configuration not stated) | > 10000 | 49 | 970 | 68 | –

SMILES | IC50 [1] [nM] | Activity [2] [%] | EC50 [2] [nM] | Emax [2] [%] | inhibition [1] [%]
Cc1cccc(-c2noc([C@@H]3CCN3C(=O)Cc3ccc(F)cc3)n2)c1 | > 10000 | 30 | 1900 | 24 | –
CC1CCCC(C(=O)N2CC(c3nc(-c4cccc(Cl)c4)no3)C2)C1 (configuration not stated) | > 10000 | 34 | 410 | 53 | –
O=C(C1CCC(C(F)(F)F)CC1)N1CC(c2nc(-c3cccc(F)c3)no2)C1 (configuration not stated) | > 10000 | 37 | 680 | 56 | –
O=C(c1ccccc1F)N1CC[C@H]1c1nc(-c2cccc(F)c2)no1 | 920 | – | > 10000 | 57 | 68
CC1CCN(C(=O)N2CC(c3nc(-c4cccc(Cl)c4)no3)C2)CC1 | > 10000 | – | 865 | 66 | –
CC1CCCN(C(=O)N2CC(c3nc(-c4cccc(Cl)c4)no3)C2)C1 (configuration not stated) | 3400 | – | > 10000 | 6 | 69
O=C([C@H]1CC2CCC1C2)N1CC(c2nc(-c3ccccc3)no2)C1 (some centres not stated) | – | – | 120 | 160 | –
O=C(N1CCCCC1)N1CC(c2nc(-c3cccc(Cl)c3)no2)C1 | > 10000 | 87 | 370 | 44 | –
Cc1cccc(-c2noc(C3CN(S(=O)(=O)c4ccc(Cl)cc4)C3)n2)c1 | 1100 | – | > 10000 | 3 | 75
O=C(N1CCCC(F)C1)N1CC(c2nc(-c3cccc(Cl)c3)no2)C1 (configuration not stated) | > 10000 | 81 | 200 | 51 | –
Cc1cccc(-c2noc(C3CN(C(=O)c4ccc(F)cc4)C3)n2)c1 | > 10000 | – | 1400 | 32 | 50
Cc1cccc(-c2noc(C3CN(C(=O)C4CCC(F)(F)CC4)C3)n2)c1 | > 10000 | 3 | 590 | 36 | –
Cc1cccc(-c2noc(C3CN(S(=O)(=O)c4ccc(F)cc4)C3)n2)c1 | 950 | – | > 10000 | 6 | 74
O=C(C1CCCCC1)N1CC(c2nc(-c3cccc(F)c3)no2)C1 | > 10000 | 19 | 1000 | 46 | –
Cc1cccc(-c2noc(C3CN(S(=O)(=O)c4cccc(C)c4)C3)n2)c1 | 650 | – | > 10000 | -4 | 76
CC1CCN(C(=O)N2CC(c3nc(-c4cccc(Cl)c4)no3)C2)C1 (configuration not stated) | > 10000 | – | > 10000 | 88 | 80
Cc1cccc(-c2noc(C3CN(C(=O)C4CCCO4)C3)n2)c1 (configuration not stated) | 1900 | – | > 10000 | 3 | 79
Cc1ccc(S(=O)(=O)N2CC(c3nc(-c4cccc(Cl)c4)no3)C2)cc1 | 920 | – | > 10000 | 2 | 75
O=C(C1CCC1)N1CC(c2nc(-c3cccc(Cl)c3)no2)C1 | 1500 | – | > 10000 | -7 | 75
O=C([C@@H]1CC2CCC1C2)N1CC(c2nc(-c3cccc(F)c3)no2)C1 (some centres not stated) | – | – | 100 | 110 | –

Source: ChEMBL document CHEMBL2150889, “Azetidinyl oxadiazoles as potent mGluR5 positive allosteric modulators” (Bioorg Med Chem Lett, 2012)
